Laboratory results taken from the RNAGym collection of RNA variant scans (doi:10.1126/science.aae0568).
Variants at the floor of the assay were thinned out.

B1: tRNA (parent)
chain: GUUCCGUUGGCGUAAUGGUAACGCGUCUCCCUCCUAAGGAGAAGACUGCGGGUUCGAGUCCCGUACGGAACG

Variants of: B1
Assay: yeast fitness relative to wild type (ratio to wild type); higher = fitter; tRNA-Arg(CCU), competitive growth, 37 C, YPD
How it was run: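 Gene amplicons from the start population and from each of six end populations were read by 100-nucleotide paired-end sequencing. Those end populations came from pooled Saccharomyces cerevisiae strains carrying tRNA-Arg(CCU) gene variants at the native locus, competed in YPD at 37°C for 24 hours. Fitness relative to wild type was worked out from changes in genotype frequencies. Genotypes needed ≥ 100 starting reads, and estimates < 0.5 were set to 0.5.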

| Variant | yeast fitness |
| --- | --- |
| C5A G50C | 0.626 |
| C5A C11G G25A C61A | ≤ 0.5 |
| C5A C55G | 0.618 |
| C5A C11A G17C A43G | ≤ 0.5 |
| C5A G9C A40G | ≤ 0.5 |
| C5A G39A C60U C62A | 0.557 |
| C5A C24G C34G | ≤ 0.5 |
| C5A U13C C27A U28G G67U | ≤ 0.5 |
| C5A C11A C24U U26C C29U C31G | ≤ 0.5 |
| C5A G17A C55U | ≤ 0.5 |
| C5A G6C C30G A42G | 0.606 |
| C5A C11U A14U C27U A36U A43G C46U | ≤ 0.5 |
| C5A U13G U32A A42U G52A U54A A69C | ≤ 0.5 |
| C5A A40U C60U C61G | 0.525 |
| C5A G38U C55A | ≤ 0.5 |
| C5A G6C A15G A40G G67A | ≤ 0.5 |
| C5A C31G U54C | 0.588 |
| C5A A21C U54G C60U | ≤ 0.5 |
| C5A A21C C30G C34U G38C C49U C55U A70C | ≤ 0.5 |
| C5A A20C C61U | ≤ 0.5 |
| C5A A20G A40G C49U | ≤ 0.5 |
| C5A C11G G51A C62U | ≤ 0.5 |
| C5A C34G C66U | ≤ 0.5 |
| C5A U16G A21C C24U C30A | 0.618 |

| Variant | yeast fitness |
| --- | --- |
| C5A A15U A69C | ≤ 0.5 |
| C5A C30A G51A | ≤ 0.5 |
| C5A U13A C30U A45C | ≤ 0.5 |
| C5A G38A U47C | 0.599 |
| C5A C49G | 0.704 |
| C5A C49U | 0.848 |
| C5A A15G C33A C61U G67A | ≤ 0.5 |
| C5A U13A U35A U59C A70U | 0.58 |
| C5A C31G A37G A70U | 0.532 |
| C5A C11G G48C G67C | ≤ 0.5 |
| C5A A37G | 0.7 |
| C5A U7A A36C G38C C55U C62A | ≤ 0.5 |
| C5A C49A G68C | 0.536 |
| C5A A45U C49U | 0.64 |
| C5A G17U A69C A70G | ≤ 0.5 |
| C5A G6C G63A | ≤ 0.5 |
| C5A U28C | 0.784 |
| C5A U8C A21G | 0.53 |
| C5A C34U | 0.786 |
| C5A G18A | 0.818 |
| C5A A21G C22G C27A C33U A40U C55G | ≤ 0.5 |
| C5A U13G A14G U32A A42U G52A U54A C60G | ≤ 0.5 |
| C5A C11A C30U C31A C61A | ≤ 0.5 |
| C5A A40U | 0.849 |

| Variant | yeast fitness |
| --- | --- |
| C5A C24U U35C C66U | 0.549 |
| C5A U13G C24G C31A C62U C66U | ≤ 0.5 |
| C5A U19C C27U C29G C34A A42C U54A | ≤ 0.5 |
| C5A C24G C31G G51C U59G | ≤ 0.5 |
| C5A C11U U13G C29G C33A U59A | ≤ 0.5 |
| C5A G12A U35C G44A G48C C55G A69U | ≤ 0.5 |
| C5A A65G | 0.978 |
| C5A U19C C34G C55A U64G A69C | 0.598 |
| C5A C27U G39C C49U G58C C62U | ≤ 0.5 |
| C5A C29G G56C U59A | 0.717 |
| C5A G12C G18C C30A C31G U54G | 0.605 |
| C5A G51A | 0.71 |
| C5A G23A G39C G41C A70C | ≤ 0.5 |
| C5A U19G C31G U53A | 0.775 |
| C5A C11G A21U A65C | ≤ 0.5 |
| C5A C30G A36G A57U A65U | ≤ 0.5 |
| C5A C33U | 0.603 |
| C5A C33A | 0.67 |
| C5A A15U G25A U59C | ≤ 0.5 |
| C5A C33U A43U C49G G50C C61U C66U | ≤ 0.5 |
| C5A G9C A36U U54A C55U | ≤ 0.5 |
| C5A U19C G50A C55A C66A | ≤ 0.5 |
| C5A C46G C49U | 0.727 |
| C5A A57G C60G | ≤ 0.5 |

| Variant | yeast fitness |
| --- | --- |
| C5A A21C A43C G48A C66A | ≤ 0.5 |
| C5A C33A A40C G41A U59A U64A C66G | 0.584 |
| C5A U28A C31U G51C | ≤ 0.5 |
| C5A C22A A40G C60A | ≤ 0.5 |
| C5A A37C G38C C55U | 0.598 |
| C5A C11G C62G | ≤ 0.5 |
| C5A G48C | 0.953 |
| C5A U26C C27U | 0.687 |
| C5A U7C A36G | ≤ 0.5 |
| C5A C22U C49U G50C | ≤ 0.5 |
| C5A C24U A69C | 0.641 |
| C5A G9C G38C G63C C66U | ≤ 0.5 |
| C5A C11G A45C | ≤ 0.5 |
| C5A U13A A45C | 0.576 |
| C5A C11U C31G A70U | ≤ 0.5 |
| C5A A45C C46G G48C U64C | ≤ 0.5 |
| C5A C33U C46G C66G G67A A69C | ≤ 0.5 |
| C5A G25A C29A C30U | 0.758 |
| C5A G41A A42C G50C A70G | 0.502 |
| C5A G6A U16A A45G G50A | ≤ 0.5 |
| C5A G52A | 0.641 |
| C5A G52C | 0.567 |
| C5A C60G C66G A69G | ≤ 0.5 |
| C5A A20U C31G | 0.585 |

| Variant | yeast fitness |
| --- | --- |
| C5A G63A | 0.683 |
| C5A G63U | 0.722 |
| C5A C22G C49G G68C | 0.578 |
| C5A A20C C22A C24U C31U G67A | ≤ 0.5 |
| C5A A20G U32G A43C A45U | ≤ 0.5 |
| C5A C22G C27G A36U A40C C66U | ≤ 0.5 |
| C5A G41A G56C A65C | ≤ 0.5 |
| C5A A21G C31G | 0.62 |
| C5A C27G C30U U32C A36G A37U G67A | ≤ 0.5 |
| C5A A15U C31G G39A G58A G67A | 0.558 |
| C5A C24G G63A | ≤ 0.5 |
| C5A C27G | 0.709 |
| C5A A15G C61A | ≤ 0.5 |
| C5A G17C G18C G58A U59G | 0.535 |
| C5A G10A U35C C49A | ≤ 0.5 |
| C5A G50C U64C | 0.73 |
| C5A C22A G50C | 0.738 |
| C5A A21C C24A A70U | ≤ 0.5 |
| C5A A69C | 0.919 |
| C5A A20C A21G A65G C66U | ≤ 0.5 |
| C5A C33U G39C C55A G67C | ≤ 0.5 |
| C5A C30A A70U | 0.742 |
| C5A C30G C31G U32C | 0.598 |
| C5A G23C G50C | ≤ 0.5 |

| Variant | yeast fitness |
| --- | --- |
| C5A A20U G23A C66U | ≤ 0.5 |
| C5A U7A G25C C46U | ≤ 0.5 |
| C5A C11A C34A A40U | 0.696 |
| C5A A65C G68C | ≤ 0.5 |
| C5A A65C G68A | 0.628 |
| C5A C11G C55U C61A | ≤ 0.5 |
| C5A G51A C61A | ≤ 0.5 |
| C5A C55U A65G | 0.583 |
| C5A C34U U35A C49A U54A | 0.661 |
| C5A C55A A69C | ≤ 0.5 |
| C5A U19C | 1.08 |
| C5A U16G C27U C29U A36U G41A C49U C66U | ≤ 0.5 |
| C5A C33A G38A A45C G52A U54G G67A | ≤ 0.5 |
| C5A U7A A21G G67C | 0.541 |
| C5A U8C U13C G18A C31G C46U | ≤ 0.5 |
| C5A C11G C61G | 0.502 |
| C5A G48C G51C U53A | ≤ 0.5 |
| C5A C31U C33U A42C C49U A65C | ≤ 0.5 |
| C5A A15U U19C C31G G39A G58A G67A | ≤ 0.5 |
| C5A U8C | 0.929 |
| C5A C11U A21G C24A G52A C60A A69G | ≤ 0.5 |
| C5A U7G A14C U16G A43G U53C C62G | ≤ 0.5 |
| C5A G51C G63C A65C | ≤ 0.5 |
| C5A C61G | 0.609 |

| Variant | yeast fitness |
| --- | --- |
| C5A A20G C49A | 0.568 |
| C5A A21C C30G C34U G38C C49U | ≤ 0.5 |
| C5A U26G C60G C61U | ≤ 0.5 |
| C5A C24G C49U | ≤ 0.5 |
| C5A G17A A40G C46A | ≤ 0.5 |
| C5A U19C C22G C24A G39C A45C | 0.596 |
| C5A C29A A70U | ≤ 0.5 |
| C5A C31U A70G | 0.614 |
| C5A U16C C30A A45U G50C G63A | ≤ 0.5 |
| C5A C24G U26A C29G U32A | 0.531 |
| C5A A21C C34G G52A C62G | 0.565 |
| C5A G39A G44A | 0.62 |
| C5A C27A C34G | 0.507 |
| C5A C34U G41C A69G | ≤ 0.5 |
| C5A G6C C11G U19A C49A | 0.571 |
| C5A C31A C55A C61A G63A G67U | ≤ 0.5 |
| C5A G67U | 0.865 |
| C5A G17A A40U | ≤ 0.5 |
| C5A U16A C22G A37U | 0.717 |
| C5A C34G A65C | ≤ 0.5 |
| C5A C22A G56A | 0.525 |
| C5A U26C G41C A43U A57G | ≤ 0.5 |
| C5A C31A A40C A43U A65G C66G | ≤ 0.5 |
